Data set [1] can be described thus: folding enthalpy; higher = less favourable; fluorescence melt of hairpins on a sequencing array, two-state fit. The conditions noted are these: sodium 0.088 M. In short, it runs like this: (§1)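 On a sequenced MiSeq flow cell, library hairpins with annealed Cy3 and quencher oligos were imaged for Cy3 fluorescence in 2.5 °C steps up to 60 °C, in 50 mM Na-HEPES pH 8.0, 25 mM NaCl. Normalisation used pre-quench Cy3 and control constructs. Bootstrapped two-state fits gave melting temperature and folding enthalpy, combined by inverse variance across four replicates and with fitted temperatures raised by 9.35 °C to match UV melts.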

Data set [2] in a line: melting temperature; fluorescence melt of hairpins on a sequencing array, two-state fit, raised by 9.35 °C to match UV melts. The conditions noted are these: sodium 0.088 M. In short, it runs like this:
as §1

As for GGTTTCGAAAGAAGCACC ((((((....)))..))), the folding enthalpy in data set [1] is -16.5 kcal/mol. The Tm in data set [2] was 28.6 °C.
Regarding GGTTTCGGAAACGAGACC (((.(((....))).))), in data set [1], the folding enthalpy is -33.1 kcal/mol. Moreover, the Tm in data set [2] amounted to 50 °C.
As for GGTTTGAAAAAACC (((((....))))), in data set [1], the folding enthalpy is -25 kcal/mol. Further, the Tm in data set [2] is 46.3 °C.
Take GGTTTGGGAAACCGAACC ((((.((....)).)))): the folding enthalpy in data set [1] was -34.2 kcal/mol. Also, the Tm in data set [2] came out at 52.3 °C.
The matching figures for GGTTTGGGAAACTAAGCC ((.((.(....).)).)): -13.6 kcal/mol and 30.2 °C.
The matching figures for GGTTTTGCGAAAGCAACC (((..(((....)))))): -11.9 kcal/mol and 30.2 °C.
As to GGTTTTGGAAACGAAACC (((((.(....).))))), the folding enthalpy in data set [1] was -43.9 kcal/mol. Further, in data set [2], the Tm worked out at 47.5 °C.
With GTAAAACCGAAAGGTTAC (((..(((....)))))), in data set [1], the folding enthalpy was -14.9 kcal/mol. In addition, the Tm in data set [2] amounted to 31 °C.
The matching figures for GTAAAACGAAAGTTATAC (((.(((....))).))): -14.8 kcal/mol and 31.6 °C.
GTAAAAGGAAACTTTTGC (.(((((....))))).): the folding enthalpy in data set [1] was -24.1 kcal/mol. Besides, the Tm in data set [2] amounted to 33.5 °C.
With GTAAACGAAAGTTTCTAC ((((((....)))..))), the folding enthalpy in data set [1] was -12.3 kcal/mol. Moreover, in data set [2], the Tm stood at 30.2 °C.
For the sequence GTAAACGAAAGTTTGTAC ((((((....)))..))), the folding enthalpy in data set [1] was -15.1 kcal/mol. The Tm in data set [2] came out at 27.6 °C.
Take GTAAACGAAAGTTTTTAC ((((((....)))..))): in data set [1], the folding enthalpy was -12 kcal/mol. In data set [2], the Tm amounted to 24.9 °C.
The matching figures for GTAAACGGAAACGTTTGC (.(((((....))))).): -26.1 kcal/mol and 48.5 °C.
The matching figures for GTAAATCGAAAGATATAC (((.(((....))).))): -12.1 kcal/mol and 29.7 °C.
The matching figures for GTAAATGGAAACATTTGC (.(((((....))))).): -28.9 kcal/mol and 38.6 °C.
On to GTAACACGAAAGTGCTAC (((.(((....))).))), for which, in data set [1], the folding enthalpy was -28.4 kcal/mol. Moreover, the Tm in data set [2] worked out at 43.7 °C.
The like results for GTAACACGAAAGTGGTAC (((.(((....))).))) were, in that order, -41.3 kcal/mol and 55.1 °C.
For the sequence GTAACACGAAAGTGTAC (((.(((....)))))), the folding enthalpy in data set [1] was -14 kcal/mol. In data set [2], the Tm came to 42.8 °C.
The matching figures for GTAACAGGAAACCGTTAC (((((.(....).))))): -29.5 kcal/mol and 37.5 °C.
The matching figures for GTAACAGGAAACTGTCAC ((.((((....)))).)): -15.5 kcal/mol and 30.7 °C.
The like results for GTAACAGGAAACTGTTGC (.(((((....))))).) were, in that order, -24.4 kcal/mol and 45.3 °C.
Take GTAACCCGAAAGGGATAC (((.(((....))).))): the folding enthalpy in data set [1] is -23.4 kcal/mol. In data set [2], the Tm worked out at 48.6 °C.
For GTAACCGAAAGGTGGTAC ((((((....)))..))), the folding enthalpy in data set [1] was -12.3 kcal/mol. The Tm in data set [2] is 33.8 °C.
The matching figures for GTAACCGAAAGGTTCTAC ((((((....)))..))): -11.3 kcal/mol and 37.7 °C.
Turning to GTAACCGAAAGGTTTTAC ((((((....)))..))), in data set [1], the folding enthalpy was -8.83 kcal/mol. The Tm in data set [2] worked out at 29.2 °C.
The like results for GTAACGCGAAAGCGATAC (((.(((....))).))) were, in that order, -24.1 kcal/mol and 51 °C.
The matching figures for GTAACGGGAAACCATTAC ((((.((....)).)))): -11.8 kcal/mol and 28.4 °C.
Regarding GTAACGGGAAACTGTTAC (((((.(....).))))), the folding enthalpy in data set [1] is -30.4 kcal/mol. Moreover, the Tm in data set [2] came to 46.3 °C.
The matching figures for GTAACTCGAAAGAGATAC (((.(((....))).))): -27.6 kcal/mol and 42 °C.
Take GTAACTCGAAAGAGGTAC (((.(((....))).))): the folding enthalpy in data set [1] was -28.7 kcal/mol. In addition, the Tm in data set [2] was found to be 51.6 °C.
For GTAACTGGAAACAGCTAC (((.(((....))).))), the folding enthalpy in data set [1] was -30.1 kcal/mol. Further, in data set [2], the Tm came to 34.2 °C.
GTAAGAGCGAAAGCTTAC (((..(((....)))))): the folding enthalpy in data set [1] is -14.9 kcal/mol. Further, the Tm in data set [2] was determined as 33.5 °C.
The matching figures for GTAAGCACGAAAGTGTAC (((..(((....)))))): -9.4 kcal/mol and 27.9 °C.
The like results for GTAAGCGAAAGCTATAC ((((((....))).))) were, in that order, -14.9 kcal/mol and 33.8 °C.
The matching figures for GTAAGCGAAAGCTGTAC ((((((....))).))): -15.7 kcal/mol and 43 °C.
With GTAAGCGAAAGCTTTAC ((((((....))).))), the folding enthalpy in data set [1] is -12.9 kcal/mol. Further, the Tm in data set [2] stood at 42 °C.
The matching figures for GTAAGCGCGAAAGCGTAC (((..(((....)))))): -9.28 kcal/mol and 28.8 °C.
Take GTAAGCGGAAACGCTTAC (((((((....))))))): in data set [1], the folding enthalpy is -36.1 kcal/mol. The Tm in data set [2] was 65.2 °C.
The matching figures for GTAAGCGGAAACGCTTGC (.(((((....))))).): -22.7 kcal/mol and 54.1 °C.
The like results for GTAAGGACGAAAGTCTAC (((..(((....)))))) were, in that order, -8.78 kcal/mol and 30.2 °C.
The matching figures for GTAAGGCGAAAGCCTAC (((.(((....)))))): -11.4 kcal/mol and 46 °C.
Consider GTAAGGGCGAAAGCCTAC (((..(((....)))))), for which the folding enthalpy in data set [1] was -8.85 kcal/mol. Also, the Tm in data set [2] was 29.7 °C.
The like results for GTAAGTCGAAAGACATAC (((.(((....))).))) were, in that order, -21.5 kcal/mol and 38.7 °C.
The matching figures for GTAATCGAAAGATACTAC ((((((....)))..))): -18.4 kcal/mol and 31.4 °C.
The matching figures for GTAATCGAAAGATTAC ((((((....)))))): -48.2 kcal/mol and 53.3 °C.
For GTAATCGGAAACGATTAC (((((((....))))))), the folding enthalpy in data set [1] was -42.4 kcal/mol. For the same sequence, in data set [2], the Tm was 56.4 °C.
The like results for GTAATCGGAAACGATTGC (.(((((....))))).) were, in that order, -25.6 kcal/mol and 48.2 °C.
For GTAATCGGAAACGGTTAC ((((.((....)).)))), the folding enthalpy in data set [1] was -33.2 kcal/mol. Besides, the Tm in data set [2] stood at 46.7 °C.
The matching figures for GTAATCTCGAAAGAGTAC (((..(((....)))))): -10.9 kcal/mol and 26.7 °C.
As for GTAATGGGAAACCACTAC (((.(((....))).))), the folding enthalpy in data set [1] is -15.9 kcal/mol. For the same sequence, in data set [2], the Tm is 27.6 °C.
The matching figures for GTAATTCGAAAGAAATAC (((.(((....))).))): -16.9 kcal/mol and 33 °C.
The like results for GTAATTCGAAAGAATAC (((.(((....)))))) were, in that order, -15.2 kcal/mol and 32 °C.
As for GTAATTGGAAACAGTTAC ((((.((....)).)))), the folding enthalpy in data set [1] is -21.2 kcal/mol. For the same sequence, the Tm in data set [2] stood at 35.9 °C.
The matching figures for GTACAAGGAAACTTGCAC ((.((((....)))).)): -25.4 kcal/mol and 34.1 °C.
The like results for GTACACCCGAAAGGGTAC (((..(((....)))))) were, in that order, -9.29 kcal/mol and 33 °C.
The matching figures for GTACACCGAAAGGTATAC (((.(((....))).))): -22.3 kcal/mol and 39.1 °C.
On to GTACACCGAAAGGTCTAC (((.(((....))).))), for which the folding enthalpy in data set [1] is -15.3 kcal/mol. For the same sequence, in data set [2], the Tm was 30.9 °C.
The like results for GTACACGGAAACGTGCAC ((.((((....)))).)) were, in that order, -17.9 kcal/mol and 46.8 °C.
The matching figures for GTACAGAAATGTAC (((((....))))): -20.2 kcal/mol and 40.4 °C.
The like results for GTACAGCGAAAGCTTAC (((.(((....)))))) were, in that order, -13.1 kcal/mol and 38.1 °C.
Turning to GTACAGGAAACTGTAC ((((((....)))))), the folding enthalpy in data set [1] is -41.6 kcal/mol. For the same sequence, the Tm in data set [2] is 52.4 °C.
The like results for GTACAGGCGAAAGCCTAC (((..(((....)))))) were, in that order, -8.61 kcal/mol and 34.9 °C.
The matching figures for GTACAGGGAAACCTGTAC (((((((....))))))): -40.3 kcal/mol and 59.4 °C.
As for GTACATCGAAAGATCTAC (((.(((....))).))), the folding enthalpy in data set [1] was -10.2 kcal/mol. For the same sequence, the Tm in data set [2] worked out at 25.1 °C.
The matching figures for GTACATGGAAACACGTAC ((((.((....)).)))): -21.9 kcal/mol and 36.2 °C.
The matching figures for GTACCAGGAAACTGGCAC ((.((((....)))).)): -21.1 kcal/mol and 42.1 °C.
For the sequence GTACCCCGAAAGGGCTAC (((.(((....))).))), in data set [1], the folding enthalpy is -14 kcal/mol. Further, in data set [2], the Tm amounted to 35.7 °C.
For the sequence GTACCCGAAAGGGACTAC ((((((....)))..))), the folding enthalpy in data set [1] is -14.3 kcal/mol. For the same sequence, the Tm in data set [2] came out at 45.8 °C.
The like results for GTACCCGAAAGGGAGTAC ((((((....)))..))) were, in that order, -15.3 kcal/mol and 39.9 °C.
The matching figures for GTACCCGAAAGGGATAC ((((((....))).))): -15.3 kcal/mol and 47 °C.
The like results for GTACCCGGAAACGGGCAC ((.((((....)))).)) were, in that order, -18.7 kcal/mol and 50 °C.
Take GTACCCTCGAAAGAGTAC (((..(((....)))))): in data set [1], the folding enthalpy was -10.6 kcal/mol. The Tm in data set [2] was found to be 25.2 °C.

(Values after the array DNA melting data of Ke et al. (doi:10.1101/2024.01.08.574731).)
